From ChEMBL document CHEMBL4261487, “Small structural changes of the imidazopyridine diacylglycerol acyltransferase 2 (DGAT2) inhibitors produce an improved safety profile” (Medchemcomm, 2017)
Values after ≈ are worked out from the molar mass of the structure shown.

Tests used:
Canis familiaris [1] = test: Unbound AUC in beagle dog at 300 mg/kg, po qd administered for 14 days; assay type: ADME, organism-based, Canis lupus familiaris; conditions: in vivo, 336 h
Procedure, shortened: (§1)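 Beagle dogs were dosed orally once daily in a 14-day exploratory study or 1-month toxicity studies. Steady-state systemic exposure over the 24 h dosing interval is reported as the mean of male and female values combined.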

Canis familiaris [2] = test: Unbound AUC in beagle dog at 2 mg/kg, po qd administered for 1 month; assay type: ADME, organism-based, Canis lupus familiaris; conditions: in vivo; procedure, shortened: as §1
Rattus norvegicus [3] = test: In vivo inhibition of DGAT2 in Wistar Han IGS rat assessed as coverage of in vitro IC50 for rat DGAT2 at 300 mg/kg, po qd administered for 1 month; assay type: functional; design: scale not given: the % may be the effect or the level left
Procedure, shortened: (§2)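 Wistar Han rats, once-daily oral dosing for 14 days (exploratory, 5/sex/dose) or 1 month (10/sex/dose); toxicokinetics in 3–4/sex/dose with sexes combined; coverage is the average % above rat DGAT2 IC50 at steady state over the 24 h dosing interval.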

Canis familiaris [4] = test: Toxicity in telemetered beagle dog assessed as increase in diastolic pressure at 25 mg/kg administered via oral gavage measured over 24 hrs; assay type: organism-based, Canis lupus familiaris; conditions: in vivo
Canis familiaris [5] = test: Toxicity in po dosed telemetered beagle dog assessed as increase in heart rate measured over 24 hrs; assay type: organism-based, Canis lupus familiaris; conditions: in vivo
Canis familiaris [6] = test: Toxicity in telemetered beagle dog assessed as change in ECG intervals at 5 mg/kg administered via oral gavage measured over 24 hrs; assay type: organism-based, Canis lupus familiaris; conditions: in vivo
Canis familiaris [7] = test: Unbound AUC in beagle dog at 100 to 150 mg/kg, po qd administered for 1 month; assay type: ADME, organism-based, Canis lupus familiaris; conditions: in vivo; procedure, shortened: as §1
Canis familiaris [8] = test: Toxicity in telemetered beagle dog assessed as increase in heart rate at 20 mg/kg, iv administered as single bolus dose over 2 mins; assay type: organism-based, Canis lupus familiaris; conditions: in vivo
Rattus norvegicus [9] = test: Toxicity in Wistar Han IGS rat assessed as gastric smooth muscle degeneration at 500 mg/kg, po qd administered for 14 days; assay type: organism-based; conditions: in vivo, 336 h
Procedure, shortened: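 Wistar Han rats, daily oral dosing for 14 days (5/sex/dose) or 1 month (10/sex/dose); microscopic findings reported as incidence by sex, plus organ weights.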

Canis familiaris [10] = test: In vivo inhibition of DGAT2 in beagle dog assessed as coverage of in vitro IC50 for dog DGAT2 at 100 to 150 mg/kg, po qd administered for 1 month; assay type: functional, Canis lupus familiaris; design: scale not given: the % may be the effect or the level left
Procedure, shortened: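 Beagle dogs, once-daily oral dosing for 14 days or 1 month; systemic exposure with sexes combined; coverage is the average % above dog DGAT2 IC50 at steady state over the 24 h dosing interval.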

Canis familiaris [11] = test: Unbound Cmax in beagle dog at 5 mg/kg, po qd administered for 1 month; assay type: ADME, organism-based, Canis lupus familiaris; conditions: in vivo
Procedure, shortened: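 One-month dog toxicity study with once-daily oral dosing. Toxicity groups were 2/sex/dose, and unbound peak exposure was taken from toxicokinetic sampling.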

Canis familiaris [12] = test: Toxicity in telemetered beagle dog assessed as change in blood pressure at 5 mg/kg administered via oral gavage measured over 24 hrs; assay type: organism-based, Canis lupus familiaris; conditions: in vivo
Canis familiaris [13] = test: Unbound Cmax in beagle dog at 50 mg/kg, po qd administered for 1 month; assay type: ADME, organism-based, Canis lupus familiaris; conditions: in vivo
Procedure, shortened: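 Beagle dogs were given the compound orally once daily for 1 month in a toxicity study, with 2 dogs per sex per dose group. Plasma exposure was measured at steady state across the 24 h dosing interval.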

Rattus norvegicus [14] = test: In vivo inhibition of DGAT2 in Wistar Han IGS rat assessed as coverage of in vitro IC50 for rat DGAT2 at 30 mg/kg, po qd administered for 1 month; assay type: functional; design: scale not given: the % may be the effect or the level left; procedure, shortened: as §2
Canis familiaris [15] = test: Unbound Cmax in beagle dog at 2 mg/kg, po qd administered for 1 month; assay type: ADME, organism-based, Canis lupus familiaris; conditions: in vivo; procedure, shortened: as §1
Canis familiaris [16] = test: Toxicity in beagle dog assessed as decrease in food consumption at 100 mg/kg, po qd administered starting on day 11 post 150 mg/kg dosing period and continuing for 20 days; assay type: organism-based, Canis lupus familiaris; conditions: in vivo, 480 h
[17] = Half life in beagle dog at 1 mg/kg, iv; assay type: ADME, organism-based, Canis lupus familiaris; conditions: in vivo
Canis familiaris [18] = test: Unbound AUC in beagle dog at 3 mg/kg, po qd administered for 1 month; assay type: ADME, organism-based, Canis lupus familiaris; conditions: in vivo; procedure, shortened: as §1
[19] = molecular target: T1, Diacylglycerol O-acyltransferase 2 (Canis lupus familiaris, UniProt A0A8I3NDW2); test: Inhibition of dog DGAT2
T1 sequence (A0A8I3NDW2 whole entry): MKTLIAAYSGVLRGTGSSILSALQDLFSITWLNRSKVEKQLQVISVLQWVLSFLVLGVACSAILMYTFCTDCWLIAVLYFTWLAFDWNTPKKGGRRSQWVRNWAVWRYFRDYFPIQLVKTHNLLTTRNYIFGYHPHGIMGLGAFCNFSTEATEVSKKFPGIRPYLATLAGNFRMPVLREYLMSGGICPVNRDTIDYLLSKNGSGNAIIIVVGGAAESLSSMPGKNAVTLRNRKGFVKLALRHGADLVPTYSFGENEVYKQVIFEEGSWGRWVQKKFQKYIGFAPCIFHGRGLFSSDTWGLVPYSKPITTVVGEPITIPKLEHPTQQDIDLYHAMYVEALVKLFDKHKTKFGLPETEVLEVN

[20] = Ratio of Cmax in telemetered beagle dog at 50 mg/kg administered via oral gavage measured over 24 hrs to IC50 for in vitro inhibition of dog DGAT2; assay type: organism-based, Canis lupus familiaris; conditions: in vivo
Procedure, shortened: (§3)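 Telemetered Beagle dogs given single oral doses (5, 25 and 50 mg kg–1), with systolic and diastolic blood pressure and heart rate monitored after dosing. Cmax is related to the dog DGAT2 enzymatic IC50, which is the geometric mean of at least three replicates.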

[21] = Ratio of Cmax in telemetered beagle dog at 25 mg/kg administered via oral gavage measured over 24 hrs to IC50 for in vitro inhibition of dog DGAT2; assay type: organism-based, Canis lupus familiaris; conditions: in vivo; procedure, shortened: as §3
Canis familiaris [22] = test: Toxicity in telemetered beagle dog assessed as increase in diastolic pressure at 5 mg/kg administered via oral gavage measured during 4 hrs of post dosing; assay type: organism-based, Canis lupus familiaris; conditions: in vivo
Canis familiaris [23] = test: Toxicity in telemetered beagle dog assessed as increase in systolic pressure at 5 mg/kg administered via oral gavage measured during 4 hrs of post dosing; assay type: organism-based, Canis lupus familiaris; conditions: in vivo
[24] = Ratio of Cmax in beagle dog at 10 mg/kg, po qd administered for 1 month to IC50 for in vitro inhibition of dog DGAT2; assay type: organism-based, Canis lupus familiaris; conditions: in vivo
Procedure, shortened: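 One-month toxicity study in Beagle dogs with N = 2/sex/dose. Plasma exposure at each dose level was referenced to the dog DGAT2 enzymatic IC50, reported as the geometric mean of at least three replicates.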

[25] = Thermodynamic solubility of the compound at pH 6.5; assay type: physicochemical; conditions: buffer, read-out: Therm_solubility
[26] = Apparent intrinsic clearance in rat hepatocytes assessed per million cells; assay type: ADME, cell-based, Hepatocyte
Canis familiaris [27] = test: Toxicity in telemetered beagle dog assessed as increase in diastolic pressure at 25 mg/kg administered via oral gavage measured during 4 hrs of post dosing; assay type: organism-based, Canis lupus familiaris; conditions: in vivo
[28] = molecular target: T2, Diacylglycerol O-acyltransferase 2 (Rattus norvegicus, UniProt Q5FVP8); test: Inhibition of rat DGAT2
T2 sequence (Q5FVP8 whole entry): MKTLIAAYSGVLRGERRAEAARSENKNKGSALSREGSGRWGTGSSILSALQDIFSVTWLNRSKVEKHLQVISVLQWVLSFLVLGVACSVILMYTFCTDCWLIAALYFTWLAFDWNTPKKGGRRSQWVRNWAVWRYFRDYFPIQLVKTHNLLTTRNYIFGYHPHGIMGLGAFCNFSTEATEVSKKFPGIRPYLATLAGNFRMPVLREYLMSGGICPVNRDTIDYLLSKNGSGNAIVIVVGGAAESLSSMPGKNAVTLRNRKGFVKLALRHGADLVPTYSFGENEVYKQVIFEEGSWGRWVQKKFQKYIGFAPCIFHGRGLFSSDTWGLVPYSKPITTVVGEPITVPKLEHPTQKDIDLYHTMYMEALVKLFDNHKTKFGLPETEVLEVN

In the case of `CS(=O)(=O)O.O=C([C@@H]1CCCN(c2ccc3nc(C4(n5cc(Cl)cn5)CC4)[nH]c3n2)C1)N1CCCC1`, the fAUC (Canis familiaris [1]) is reported as 78300 ng·h/mL, the fAUC (Canis familiaris [2]) is reported as 238 ng·h/mL and the Activity (Rattus norvegicus [3]) is reported as greater than 99%. For the same compound, the Activity (Canis familiaris [4]) was “Non-Toxic”, the Activity (Canis familiaris [5]) was “Dose-dependent effect” and the Activity (Canis familiaris [6]) was “Non-Toxic”. For the same compound, the fAUC (Canis familiaris [7]) was 92600 ng·h/mL, the Activity (Canis familiaris [8]) was 27 bpm and the Activity (Rattus norvegicus [9]) was “Toxic”. For the same compound, the Activity (Canis familiaris [10]) was greater than 99%, the fCmax (Canis familiaris [11]) was 1010 nM and the Activity (Canis familiaris [12]) was “Non-Toxic”. It also gave a fCmax (Canis familiaris [13]) of 12.7 µM, an Activity (Rattus norvegicus [14]) of 92% and a fCmax (Canis familiaris [15]) of 305 nM. The Activity (Canis familiaris [16]) was “Non-Toxic”.
Work on `C[C@@H](c1nc2ccc(N3CCC[C@@H](C(=O)N4CCCC4)C3)nc2[nH]1)n1cc(Cl)cn1` yielded a half-life [17] of 192 min, a fAUC (Canis familiaris [18]) of 797 ng·h/mL and an IC50 [19] of 41 nM. For the same compound, the Ratio [20] was 110, the Ratio [21] was 52 and the Activity (Canis familiaris [22]) was 4 to 6 mmHg. For the same compound, the Activity (Canis familiaris [23]) was 4 to 6 mmHg, the Ratio [24] was 31 and the solubility thermodynamic [25] was 285 µg/mL (≈ 666 µM). The “CLH(app)” value [26] was 12.7 µL/min, the Activity (Canis familiaris [27]) was 5 mmHg and the IC50 [28] was 155 nM.
